Experimental data as given in ChEMBL document CHEMBL2021787 (Bioorg Med Chem Lett, 2012).

Legend:
HepG2 = assay: Cytotoxicity against human HepG2 cells at 20 to 25 uM after 48 hrs by MTT assay; format: cell-based; conditions: hepg2, 48 h
Summary of the method: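 HepG2 cells were seeded at 2500/well and grown 24 h, then exposed to compound for 48 h. MTT (20 µL of a 5 mg/mL stock) was added for 2.5 h at 37 °C, and OD was read at 570 nm. Results are reported as % inhibition at a single concentration.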

[1] = system: Mycobacterium tuberculosis; assay: Antimycobacterial activity against Mycobacterium tuberculosis H37Rv by agar dilution method; format: functional
Summary of the method: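 Agar dilution on Middlebrook 7H11 agar supplemented with OADC, following the NCCLS approach, using log-phase M. tuberculosis cultures. Run in triplicate. MIC was taken as the lowest concentration giving complete inhibition of growth.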

[2] = system: Mycobacterium tuberculosis; assay: Ratio of INH MIC to compound MIC for Mycobacterium tuberculosis H37Rv by agar dilution method; format: functional
[3] = (§1) Oral bioavailability in Wistar rat at 50 mg/kg administered as single dose; format: ADME, organism-based; conditions: Wistar, in vivo
Summary of the method: (§2)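 Male Wistar rats got a single oral dose of 50 mg/kg as a suspension in 0.25% sodium CMC with Tween 80. Plasma was measured by reverse-phase HPLC with PDA detection and analysed non-compartmentally. AUC covered 10 h. Bioavailability was derived against a separate 10 mg/kg iv bolus dose in the same vehicle system as the iv study.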

[4] = Plasma clearance in Wistar rat at 10 mg/kg, iv administered as single bolus dose; format: ADME, organism-based; parameters: dose 10 mg/kg, route intravenous
Summary of the method: (§3)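 Male Wistar rats given a single iv bolus of 10 mg/kg in 20% propylene glycol, 10% cremophor ELP and 20% N-methylpyrrolidone in normal saline. Plasma was assayed by reverse-phase HPLC with PDA detection. Parameters came from plasma concentration–time data by non-compartmental analysis.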

[5] = Tmax in Wistar rat at 50 mg/kg, po administered as single dose; format: ADME, organism-based; parameters: dose 50 mg/kg, route oral; conditions: in vivo; summary of the method: as §2
[6] = Elimination rate constant in Wistar rat at 10 mg/kg, iv administered as single bolus dose; format: ADME, organism-based; parameters: dose 10 mg/kg, route intravenous; conditions: in vivo; summary of the method: as §3
[7] = Half life in Wistar rat at 10 mg/kg, iv administered as single bolus dose; format: ADME, organism-based; parameters: dose 10 mg/kg, route intravenous; conditions: in vivo; summary of the method: as §3
[8] = (§4) AUC (0 to t) in Wistar rat at 50 mg/kg, po administered as single dose; format: ADME, organism-based, Plasma; parameters: dose 50 mg/kg, route oral; conditions: Wistar, plasma; summary of the method: as §2
[9] = Cmax in Wistar rat at 10 mg/kg, iv administered as single bolus dose; format: ADME, organism-based; parameters: dose 10 mg/kg, route intravenous; conditions: in vivo; summary of the method: as §3
[10] = Cmax in Wistar rat at 50 mg/kg, po administered as single dose; format: ADME, organism-based; parameters: dose 50 mg/kg, route oral; conditions: in vivo; summary of the method: as §2
[11] = Volume of distribution in Wistar rat at 10 mg/kg, iv administered as single bolus dose; format: ADME, organism-based; parameters: dose 10 mg/kg, route intravenous; conditions: in vivo; summary of the method: as §3
[12] = (§5) AUC (0 to t) in Wistar rat at 10 mg/kg, iv administered as single bolus dose; format: ADME, organism-based, Plasma; parameters: dose 10 mg/kg, route intravenous; conditions: Wistar, plasma; summary of the method: as §3
Rattus norvegicus [13] = assay: as §1; format: ADME, organism-based; conditions: in vivo; summary of the method: as §2
Rattus norvegicus [14] = assay: as §4; format: ADME, organism-based, Plasma; parameters: dose 50 mg/kg, route oral; conditions: in vivo; summary of the method: as §2
Rattus norvegicus [15] = assay: as §5; format: ADME, organism-based, Plasma; parameters: dose 10 mg/kg, route intravenous; conditions: in vivo; summary of the method: as §3

Structure (SMILES)	Activity (HepG2) [%]	MIC [1]	further results
O=C(NN1C(=O)CCSC1c1cccc(O)c1)c1ccncc1 (stereo not drawn)	8.2	9.49 µM	–
O=C(NNCc1ccccc1)c1ccncc1	–	0.2 µg/mL	–
O=C(NN1C(=O)CCSC1c1ccc(Br)cc1)c1ccncc1 (stereo not drawn)	18.4	0.5 µM	–
O=C(NN1C(=O)CCSC1c1ccccc1)c1ccncc1 (stereo not drawn)	10.6	9.9 µM	–
O=C(NN1C(=O)CCSC1c1ccccc1F)c1ccncc1 (stereo not drawn)	18.6	0.6 µM	–
O=C(NN1C(=O)CCSC1c1ccccc1[N+](=O)[O-])c1ccncc1 (stereo not drawn)	28.8	2.12 µM	–
O=C(NN1C(=O)CCSC1Cc1ccc([N+](=O)[O-])o1)c1ccncc1 (stereo not drawn)	38.6	4.48 µM	–
COc1cc(C2SCCC(=O)N2NC(=O)c2ccncc2)cc(OC)c1OC (stereo not drawn)	8.6	7.76 µM	–
O=C(NN1C(=O)CCSC1c1ccccc1Cl)c1ccncc1 (stereo not drawn)	20.6	1.15 µM	–
CC1(C)CC(=O)C2=C(C1)N(NC(=O)c1ccncc1)C1=C(C(=O)CC(C)(C)C1)C2c1ccccc1OCc1ccccc1	–	0.17 µM	–
Cc1c(CN2CCN(c3cccc(C(F)(F)F)c3)CC2)cc(-c2ccccc2)n1NC(=O)c1ccncc1 [SUDOTERB]	–	0.25 µg/mL	–
O=C(NN1C(=O)CCSC1c1cccc(C(F)(F)F)c1)c1ccncc1 (stereo not drawn)	26.4	0.52 µM	–
O=C(NN1C(=O)CCSC1c1cccc(F)c1)c1ccncc1 (stereo not drawn)	16.4	0.6 µM	–
O=C(NN1C(=O)CCSC1c1ccc(F)cc1)c1ccncc1 (stereo not drawn)	18.6	0.3 µM	–
C/C(=N/NC(=O)c1ccncc1)c1cccc(CN2CCNCC2)c1O	–	0.56 µM	–
O=C(NN1C(=O)CCSC1c1cccc(OCc2ccccc2)c1)c1ccncc1 (stereo not drawn)	12.6	0.24 µM	–
O=C(NN1C(=O)CCSC1c1ccccc1Br)c1ccncc1 (stereo not drawn)	22.2	0.25 µM	–
O=C(NN1C(=O)CCSC1c1ccc(OCc2ccccc2)cc1)c1ccncc1 (stereo not drawn)	8.8	0.12 µM	Ratio [2]: 3; bioavailability [3]: 16.7%; clearance [4]: 22.5 mL/min/kg; Tmax [5]: 3 h; k el [6]: 0.000172 s⁻¹; half-life [7]: 1.14 h; AUC(0-t) [8]: 5870 ng·h/mL; Cmax [9]: 5290 ng/mL; Cmax [10]: 1310 ng/mL; Vd [11]: 1.99 L; AUC(0-t) [12]: 7500 ng·h/mL
O=C(NN1C(=O)CCSC1c1ccc(C(F)(F)F)cc1)c1ccncc1 (stereo not drawn)	20.6	0.13 µM	–
O=C(NN1C(=O)CCSC1c1ccccc1O)c1ccncc1 (stereo not drawn)	8.6	19 µM	–

Structure (SMILES)	Activity (HepG2) [%]	MIC [1]	further results
Cc1cccc(C2SCCC(=O)N2NC(=O)c2ccncc2)c1 (stereo not drawn)	8.6	9.56 µM	–
O=C(NN1C(=O)CCSC1c1ccccc1OCc1ccccc1)c1ccncc1 (stereo not drawn)	10.6	0.24 µM	–
O=C(c1ccncc1)N1N=CCC1(O)C(F)(F)F (stereo not drawn)	–	0.77 µM	–
COc1ccc(C2SCCC(=O)N2NC(=O)c2ccncc2)cc1 (stereo not drawn)	12.6	4.54 µM	–
O=C(NN1C(=O)CCSC1c1ccc(O)cc1)c1ccncc1 (stereo not drawn)	10.7	18.9 µM	–
C/C(=N\NC(=O)c1ccncc1)c1ccc(NC(=S)Nc2ccc(F)cc2)cc1	–	0.45 µM	–
O=C(NN1C(=O)CCSC1c1ccc([N+](=O)[O-])cc1)c1ccncc1 (stereo not drawn)	32	1.11 µM	–
CC(C)c1ccc(C2SCCC(=O)N2NC(=O)c2ccncc2)cc1 (stereo not drawn)	19	2.14 µM	–
NNC(=O)c1ccncc1 [ISONIAZID]	10	0.36 µM	F (Rattus norvegicus [13]): 17.36%; clearance [4]: 0.21 mL/min/kg; Tmax [5]: 2 h; k el [6]: 6.67e-05 s⁻¹; AUCt (Rattus norvegicus [14]): 197090 ng·h/mL; Cmax [9]: 298000 ng/mL; Cmax [10]: 52300 ng/mL; Vd [11]: 0.026 L; AUCt (Rattus norvegicus [15]): 684000 ng·h/mL
COc1cc(C2SCCC(=O)N2NC(=O)c2ccncc2)ccc1O (stereo not drawn)	16.11	8.7 µM	–
Cc1ccccc1C1SCCC(=O)N1NC(=O)c1ccncc1 (stereo not drawn)	12.6	9.56 µM	–
COc1ccccc1C1SCCC(=O)N1NC(=O)c1ccncc1 (stereo not drawn)	15.2	9.08 µM	–
O=C(NN1C(=O)CCSC1c1ccc(Cl)cc1)c1ccncc1 (stereo not drawn)	26.8	0.575 µM	–
O=C(NN=C1CCCCC1)c1ccncc1	–	0.0004 µM	–
CN(C)c1ccc(C2SCCC(=O)N2NC(=O)c2ccncc2)cc1 (stereo not drawn)	4.6	8.78 µM	–
COc1cccc(C2SCCC(=O)N2NC(=O)c2ccncc2)c1 (stereo not drawn)	10.4	9.08 µM	–
O=C(NN1C(=O)CCSC1c1cccc([N+](=O)[O-])c1)c1ccncc1 (stereo not drawn)	28.6	0.56 µM	–
Cc1ccc(C2SCCC(=O)N2NC(=O)c2ccncc2)cc1 (stereo not drawn)	12.4	9.56 µM	–
O=C(NN1C(=O)CCSC1Cc1ccco1)c1ccncc1 (stereo not drawn)	18.6	41.2 µM	–
O=C(NN1C(=O)CCSC1c1ccccc1C(F)(F)F)c1ccncc1 (stereo not drawn)	24.2	0.52 µM	–
